Columns and labels:
[1] = target: Tyrosine 3-monooxygenase (Rattus norvegicus) (UniProt P04177); test: Tyrosine hydroxylase activity at 0.1 uM in rat striatal minces; type: functional
D(1A) dopamine receptor [2] = target: T1, D(1A) dopamine receptor (Rattus norvegicus, UniProt P18901); test: Binding affinity against dopamine receptor D1 from rat striatal homogenates, using [3H]SCH-23390 as radioligand.
How it was run: (§1)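 Competition binding with rat striatal homogenates in Tris-HCl, pH 7.4, with 150 mM NaCl at 30 °C. […] Nonspecific binding was defined by 0.3 μM cis-(Z)-flupenthixol. Six or more concentrations bracketing the IC50 were run in duplicate, with three replications. IC50 values came from curve fitting.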

D(2) dopamine receptor [3] = target: T2, D(2) dopamine receptor (Rattus norvegicus, UniProt P61169); test: Binding affinity against dopamine receptor D2 from rat striatal homogenates using [3H]YM-09151-2
How it was run: (§2)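 Competition binding with rat striatal homogenates in Tris-HCl, pH 7.4, containing 150 mM NaCl at 30 °C. […] Nonspecific binding was defined by (+)-butaclamol. Six or more concentrations bracketing the IC50 were run in duplicate, with three replications. IC50 values came from curve fitting.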

D(1A) dopamine receptor [4] = target: T1, D(1A) dopamine receptor; test: Binding affinity against dopamine receptor D1 from rat striatal homogenates, using [3H]SCH-23,390 as radioligand; how it was run: as §1
[5] = target: Tyrosine 3-monooxygenase (Rattus norvegicus) (UniProt P04177); test: Tyrosine hydroxylase activity at 0.1 uM in rat striatal minces; effect blocked by BMY-14802; type: functional
D(2) dopamine receptor [6] = target: T2, D(2) dopamine receptor; test: Binding affinity against dopamine receptor D2 from rat striatal homogenates, using [3H]YM-09151-2 as radioligand; how it was run: as §2
[7] = target: Tyrosine 3-monooxygenase (Rattus norvegicus) (UniProt P04177); test: Tyrosine hydroxylase activity at 0.1 uM in rat striatal minces; effect not blocked by BMY-14802; type: functional
[8] = target: Tyrosine 3-monooxygenase (Rattus norvegicus) (UniProt P04177); test: Tyrosine hydroxylase activity at 0.1 uM in rat striatal minces; effect not blocked bt BMY-14802; type: functional

Tyrosine 3-monooxygenase (Rattus norvegicus), sequence (P04177 whole entry): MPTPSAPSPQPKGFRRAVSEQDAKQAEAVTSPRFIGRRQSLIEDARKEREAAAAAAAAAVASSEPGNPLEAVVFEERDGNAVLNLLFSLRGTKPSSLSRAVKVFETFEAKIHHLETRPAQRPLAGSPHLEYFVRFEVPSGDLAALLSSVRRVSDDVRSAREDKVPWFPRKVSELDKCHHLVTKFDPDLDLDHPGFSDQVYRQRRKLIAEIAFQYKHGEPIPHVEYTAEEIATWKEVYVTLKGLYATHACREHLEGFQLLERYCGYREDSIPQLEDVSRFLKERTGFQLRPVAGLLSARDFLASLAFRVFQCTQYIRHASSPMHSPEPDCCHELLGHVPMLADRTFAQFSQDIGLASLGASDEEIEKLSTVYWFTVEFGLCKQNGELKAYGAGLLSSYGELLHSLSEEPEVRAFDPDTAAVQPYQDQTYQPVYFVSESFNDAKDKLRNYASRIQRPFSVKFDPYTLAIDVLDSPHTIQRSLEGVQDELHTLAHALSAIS
T1 sequence (P18901 whole entry): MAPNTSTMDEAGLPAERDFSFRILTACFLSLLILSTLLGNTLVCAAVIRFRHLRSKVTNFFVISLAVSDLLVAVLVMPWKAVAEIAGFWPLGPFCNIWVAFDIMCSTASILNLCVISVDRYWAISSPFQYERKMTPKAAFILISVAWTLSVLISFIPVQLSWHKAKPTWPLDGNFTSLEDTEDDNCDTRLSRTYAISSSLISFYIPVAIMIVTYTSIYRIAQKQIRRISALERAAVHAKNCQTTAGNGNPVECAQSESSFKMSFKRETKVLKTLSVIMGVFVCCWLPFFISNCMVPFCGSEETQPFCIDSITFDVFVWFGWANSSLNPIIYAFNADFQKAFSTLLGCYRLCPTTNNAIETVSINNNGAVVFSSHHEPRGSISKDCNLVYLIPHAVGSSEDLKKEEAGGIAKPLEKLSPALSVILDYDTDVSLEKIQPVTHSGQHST
T2 sequence (P61169 whole entry): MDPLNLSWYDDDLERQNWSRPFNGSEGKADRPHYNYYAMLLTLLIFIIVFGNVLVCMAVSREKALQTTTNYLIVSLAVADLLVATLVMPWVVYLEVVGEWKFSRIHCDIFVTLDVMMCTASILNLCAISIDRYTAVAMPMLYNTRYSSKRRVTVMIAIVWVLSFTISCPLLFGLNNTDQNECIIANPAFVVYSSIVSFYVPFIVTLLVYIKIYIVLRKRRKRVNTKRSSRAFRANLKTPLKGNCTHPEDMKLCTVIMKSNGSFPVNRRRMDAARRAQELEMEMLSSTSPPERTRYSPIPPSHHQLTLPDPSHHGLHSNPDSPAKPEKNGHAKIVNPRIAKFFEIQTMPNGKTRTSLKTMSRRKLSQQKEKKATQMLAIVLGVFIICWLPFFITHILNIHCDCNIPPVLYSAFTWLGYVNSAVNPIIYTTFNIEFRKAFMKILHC

Row | Control [1] [%] | IC50 (D(1A) dopamine receptor [2]) [µM] | IC50 (D(2) dopamine receptor [3]) [µM] | Compound | further results
1 | – | > 30 | > 10 | NC1Cc2cc(O)c(O)cc2C(c2ccccc2)C1 (cis isomer) [listing 1 of 2 here] | –
2 | – | > 1 | > 5 | CN(C)C1Cc2cc(O)c(O)cc2C(c2ccccc2)C1 (cis isomer) [listing 1 of 2 here] | –
3 | 100 | – | – | CN(C)C1Cc2cc(O)c(O)cc2C(c2ccccc2)C1 (cis isomer) [listing 2 of 2 here] | –
4 | 95 | – | – | NC1Cc2cc(O)c(O)cc2C(c2ccccc2)C1 (cis isomer) [listing 2 of 2 here] | –
5 | – | > 30 | > 30 | NC1Cc2cc(O)c(O)cc2C(c2ccccc2)C1 (trans isomer) [listing 1 of 2 here] | –
6 | – | > 10 | > 5 | CN(C)C1Cc2cc(O)c(O)cc2C(c2ccccc2)C1 (trans isomer) [listing 1 of 2 here] | –
7 | 99 | – | – | CNC1Cc2cc(Cl)c(O)cc2C(c2ccccc2)C1 (trans isomer) | IC50 (D(1A) dopamine receptor [4]): 0.849 µM; IC50 (D(2) dopamine receptor [6]): 10 µM

The next lines start with the molecule.

Row | Compound | Control [1] [%] | IC50 (D(1A) dopamine receptor [2]) [µM] | IC50 (D(2) dopamine receptor [3]) [µM] | further results
8 | C=CCN(CC=C)C1Cc2ccccc2C(c2ccccc2)C1 (configuration not stated) | 104 | 10 | 4 | –
9 | CN(C)[C@H]1Cc2cc(Cl)c(O)cc2[C@H](c2ccccc2)C1 | – | – | 4.13 | IC50 (D(1A) dopamine receptor [4]): 1.89 µM; Control [5]: 128%
10 | C=CCN(C)C1Cc2ccccc2C(c2ccccc2)C1 (configuration not stated) | 72 | – | – | –
11 | CN(C)C1Cc2ccccc2C(c2ccccc2)C1 (configuration not stated) | 101 | – | – | –
12 | CN(C)[C@H]1CCc2ccccc2[C@H]1c1ccccc1 | 111 | – | – | –
13 | CN(C)C1Cc2cc(Cl)c(O)cc2C(c2ccccc2)C1 (cis isomer) | 94 | – | – | –
14 | C=CCNC1Cc2ccccc2C(c2ccccc2)C1 (trans isomer) | 102 | 10 | 6 | –
15 | NC1Cc2ccccc2C(c2ccccc2)C1 (trans isomer) | 86 | > 10 | > 10 | –
16 | CCN(CC)C1Cc2ccccc2C(c2ccccc2)C1 (trans isomer) | 95 | – | – | –
17 | CN(C)C1Cc2cc(O)c(O)cc2C(c2ccccc2)C1 (trans isomer) [listing 2 of 2 here] | – | – | – | Control [7]: 75%
18 | NC1Cc2cc(O)c(O)cc2C(c2ccccc2)C1 (trans isomer) [listing 2 of 2 here] | – | – | – | Control [8]: 71%
